Source: ChEMBL document CHEMBL4130581, “Securamine Derivatives from the Arctic Bryozoan Securiflustra securifrons” (J Nat Prod, 2017)
Calls of active or inactive are those of the source. The rule behind the calls is not given here.

Assays:
HT-29 [1] = experiment: Cytotoxicity in human HT-29 cells assessed as reduction in cell survival incubated for 72 hrs by MTS assay; assay type: functional, cell-based; settings: HT-29, 72 h
Outline: (§1)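 HT-29 colon adenocarcinoma cells kept in RPMI with 10% FBS and L-alanyl-L-glutamine at 37 °C, 5% CO2. Seeded at 2000 cells/well and left 24 h before 72 h exposure to various concentrations. MTS reagent for 1 h, then absorbance at 485 nm. Survival scaled between 1% DMSO and 0.5% Triton X-100 controls. IC50 from eight concentration points. Means ± SD of three independent determinations.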

MRC5 [2] = experiment: Cytotoxicity in human MRC5 cells assessed as reduction in cell survival incubated for 72 hrs by MTS assay; assay type: cell-based; settings: MRC5, 72 h
Outline: (§2)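 Nonmalignant MRC-5 lung fibroblasts in supplemented E-MEM (10% FBS, glutamine, NEAA, pyruvate, bicarbonate) at 37 °C, 5% CO2. Seeded at 4000 cells/well and allowed 24 h to adhere. Exposed to ranging concentrations for 24 or 72 h. MTS added for 1 h, absorbance at 485 nm. Survival normalised to 1% DMSO and 0.5% Triton X-100 controls. Triplicates, three independent experiments.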

A2058 [3] = experiment: Cytotoxicity in human A2058 cells assessed as reduction in cell survival incubated for 72 hrs by MTS assay; assay type: functional, cell-based; settings: A2058, 72 h
Outline: (§3)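 A2058 human melanoma cells grown in D-MEM with 10% FBS and L-alanyl-L-glutamine at 37 °C, 5% CO2. Seeded at 2000 cells/well and allowed to adhere 24 h. Exposed to a range of concentrations for 4, 24, 48 or 72 h. MTS added for 1 h, then absorbance read at 485 nm. Survival normalised to 1% DMSO (negative) and 0.5% Triton X-100 (positive) controls. Triplicate wells, three independent experiments.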

MCF7 [4] = experiment: Cytotoxicity in human MCF7 cells assessed as reduction in cell survival incubated for 72 hrs by MTS assay; assay type: functional, cell-based; settings: MCF7, 72 h
Outline: (§4)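 MCF-7 breast adenocarcinoma cells in E-MEM with 10% FBS, L-alanyl-L-glutamine, nonessential amino acids, sodium pyruvate and sodium bicarbonate at 37 °C, 5% CO2. Plated at 2000 cells/well and left 24 h, then treated 72 h across a concentration range. MTS for 1 h, read at 485 nm. Survival relative to 1% DMSO and 0.5% Triton X-100 controls. IC50 by regression on eight concentrations. Three independent experiments, mean ± SD.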

MCF7 [5] = experiment: Cytotoxicity in human MCF7 cells assessed as reduction in cell survival by MTS assay; assay type: functional, cell-based; settings: TDE = time-dependent effect; outline: as §4
A2058 [6] = experiment: Cytotoxicity in human A2058 cells assessed as reduction in cell survival by MTS assay; assay type: functional, cell-based; settings: TDE = time-dependent effect; outline: as §3
MRC5 [7] = experiment: Cytotoxicity in human MRC5 cells assessed as reduction in cell survival by MTS assay; assay type: cell-based; settings: TDE = time-dependent effect; outline: as §2
HT-29 [8] = experiment: Cytotoxicity in human HT-29 cells assessed as reduction in cell survival by MTS assay; assay type: functional, cell-based; settings: TDE = time-dependent effect; outline: as §1
MRC5 [9] = experiment: Cytotoxicity in human MRC5 cells assessed as reduction in cell survival incubated for 24 hrs by MTS assay; assay type: cell-based; settings: MRC5, 24 h; outline: as §2
A2058 [10] = experiment: Cytotoxicity in human A2058 cells assessed as reduction in cell survival at 0.313 to 10 uM incubated for 4 hrs by MTS assay; assay type: functional, cell-based; outline: as §3
A2058 [11] = experiment: Cytotoxicity in human A2058 cells assessed as reduction in cell survival incubated for 24 hrs by MTS assay; assay type: functional, cell-based; settings: A2058, 24 h; outline: as §3
A2058 [12] = experiment: Cytotoxicity in human A2058 cells assessed as reduction in cell survival incubated for 48 hrs by MTS assay; assay type: functional, cell-based; settings: A2058, 48 h; outline: as §3

SMILES | IC50 (HT-29 [1]) [µM] | IC50 (MRC5 [2]) [µM] | IC50 (A2058 [3]) [µM] | IC50 (MCF7 [4]) [µM] | Activity (MCF7 [5]) | Activity (A2058 [6]) | Activity (MRC5 [7]) | Activity (HT-29 [8]) | IC50 (MRC5 [9]) [µM] | Activity (A2058 [10]) | IC50 (A2058 [11]) [nM] | IC50 (A2058 [12]) [nM]
CC1(C)[C@@H](Cl)C[C@]23[C@@H]4CC(=O)N2C=CC2=NC(=O)N[C@@]21N3c1cc(Br)c(Br)cc14 | 2.5 | 5.3 | 2.7 | 2.4 | – | – | – | – | – | – | – | –
CO[C@H]1[C@H](O)C2=NC(=O)N[C@@]23N2c4cc(Br)c(Br)c(Br)c4[C@H]4CC(=O)N1[C@]42C[C@H](Cl)C3(C)C | > 50 | > 50 | > 50 | > 50 | – | – | – | – | – | – | – | –
CC1(C)[C@@H](Cl)C[C@]23[C@@H]4CC(=O)N2C=CC2=NC(=O)N[C@@]21N3c1cc(Br)cc(Br)c14 | 10 | 9.6 | 6.7 | 8.5 | – | – | – | – | – | – | – | –
CC1(C)[C@@H](Cl)C[C@]23[C@@H]4CC(=O)N2C=CC2=NC(=O)N[C@@]21N3c1cc(Br)ccc14 | 21 | 30 | 20 | 23 | – | – | – | – | – | – | – | –
CC1(C)[C@@H](Cl)C[C@]23[C@@H]4CC(=O)N2C=CC2=NC(=O)N[C@@]21N3c1cc(Br)c(Br)c(Br)c14 | 1.9 | 2.7 | 1.4 | 2.1 | Tde | Tde | Tde | Tde | > 10 | inactive | 2800 | 1800
